Source: PMC2699564 (Journal of medicinal chemistry, 2009)

Experiments:
[1] = tested on: radiation-induce fibrosarcoma (RIF) cells; experiment: In vitro photosensitizing efficacy; assay type: cell-based; settings: 24 h incubation, 0.25 μM (Figure 8), light 0-4 J/cm^2, MTT
Colon-26 cells = experiment: In vitro cell uptake, Colon-26 cells; assay type: cell-based
RIF tumors [2] = experiment: In vivo PDT efficacy; set-up: species or system C3H mice; settings: for toxicity (deaths post PDT): 135 J/cm^2, five mice/group; for tumor free mice (tumor cure) / tumor free mice (tumor cure) at day 60: 665 nm, 135 J/cm^2, 75 mW/cm^2 at 24 h post-injection, five mice/group
Method in brief: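 Female C3H/HeJ mice received 2×10^5 RIF cells intradermally in HBSS lacking Ca²⁺/Mg²⁺. At 4–5 mm tumors, hair was removed and test compound given i.v. the day before light, at 0.5, 1.0 or 1.5 μmol/kg, five mice/group. At 24 h, mice were restrained unanaesthetised and tumor irradiated with dye laser at 665 nm: 1 cm², 75 mW/cm², 135 J/cm², 30 min. Mice were watched daily for weight loss, scabbing and regrowth; V = (L × W²)/2. Sacrificed at 400 mm³; cured if no regrowth by day 60.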

RIF cells = experiment: In vitro cell uptake by fluorescence, RIF cells; assay type: cell-based
Method in brief: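 RIF cells incubated with test compound; cellular uptake read by fluorescence at 3 and 24 h post-incubation.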

RIF tumors [3] = experiment: In vivo biodistribution of ^124I-labeled compounds; set-up: species or system C3H mice; settings: for liver and spleen uptake compared among compounds 1-3: C3H mice; for liver and spleen uptake compared among compounds 1-3 / tumor uptake compared among compounds 1-3: 24-96 h post injection; for tumor uptake compared among compounds 1-3 / tumor uptake: RIF tumor; for tumor uptake: ^124I-labeled, i.v.
Method in brief: (§1)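 ¹²⁴I-labeled test compound (radiochemical purity >95%, in saline with 10% ethanol) given via tail vein at 15–200 μCi; 3–4 mice per compound/time point. Sacrificed at 24, 48, 72 and 96 h. Blood, tumor, heart, liver, spleen, kidney, lung, muscle, gut and stomach removed and weighed. Activity measured by gamma well counter; uptake expressed as %ID/g; mean of 3 or 4 mice.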

RIF tumor = experiment: microPET imaging, RUV and relative tumor activity, RIF tumor; assay type: in vivo
Colon-26 tumor = experiment: microPET imaging, RUV and relative tumor activity, Colon-26 tumor; assay type: in vivo
Colon-26 tumors = experiment: In vivo biodistribution of ^124I-labeled 1; set-up: species or system BALB/c mice; settings: for tumor uptake: Colon-26 tumor, ^124I-labeled, i.v.
Method in brief: as §1

`CCC1=C(C)c2cc3[nH]c(cc4nc(c5c6[nH]c(cc1n2)c(C)c6C(=O)C5)[C@@H](CCC(=O)N[C@@H]1O[C@H](CO)[C@H](O)[C@H](O)[C@H]1O)[C@@H]4C)c(C)c3C(C)OCc1cccc([124I])c1` (some centres unmarked) [Compound 3, {1′-(m-iodobenzyloxy)ethyl}-17[2]-(1-amino-1-deoxy)galactosamide-pyro pheophorbide-a] was tested, and the “in vitro PDT efficacy compared to 1” value [1] was “more effective than the corresponding non-carbohydrate analog 1”, the “cell uptake compared to compound 1” value (Colon-26 cells) was “higher uptake” and the “toxicity (deaths post PDT)” value (RIF tumors [2]; 1.00 μmole/kg i.v.) was “all five mice died within 24h post PDT”. The “toxicity (deaths post PDT)” value (RIF tumors [2]; 1.5 μmol/kg i.v.) was “all five mice died within 24 h post light treatment”, the “cell uptake compared to compound 1” value (RIF cells) was “higher uptake” and the “liver and spleen uptake compared among compounds 1-3” value (RIF tumors [3]) was “considerably higher liver and spleen uptake at all time points”. The “tumor uptake compared among compounds 1-3” value (RIF tumors [3]) was “higher uptake values at the 72 and 96 hrs time points”.

In the case of `CCC1=C(C)c2cc3[nH]c(cc4nc(c5c6[nH]c(cc1n2)c(C)c6C(=O)C5)[C@@H](CCC(=O)OC)[C@@H]4C)c(C)c3C(C)OCc1cccc([124I])c1` (some centres unmarked) [Compound 1, 3-{1′-(m-iodobenzyloxy)ethyl}pyropheophorbide-a methyl ester], the “tumor free mice (tumor cure)” value (RIF tumors [2]; 1.00 μmole/kg i.v.) is reported as “one out of five mice was tumor free”, the “tumor free mice (tumor cure) at day 60” value (RIF tumors [2]; 1.5 μmol/kg i.v.) is reported as “four out of five mice were tumor free” and the “relative tumor activity (tumor activity to whole body activity in image)” value (RIF tumor; RIF tumor, ^124I-1 about constant over three scans in 3 days) is reported as ~0.035. For the same compound, the “time of best tumor contrast in PET images” value (RIF tumor; both tumor models (RIF and Colon-26), post injection) was 72 h, the “relative tumor activity over time” value (Colon-26 tumor; 24-96 h) was “increasing relative quantity of activity in the tumor” and the “relative uptake value (RUV) compared with RIF tumor” value (Colon-26 tumor; after 48 hours of injection) was “higher RUV values than RIF tumor”. The “tumor uptake in Colo-26 relative to RIF” value (Colon-26 tumors; 72 h post injection) was 3 fold, the “tumor uptake in Colo-26 relative to RIF” value (Colon-26 tumors; 96 h post injection) was 3 fold and the tumor uptake (Colon-26 tumors; 24 h post injection) was 4.6 %ID/g. It also gave a tumor uptake (Colon-26 tumors; 48 h post injection) of 4.4 %ID/g, a tumor uptake (Colon-26 tumors; 72 h post injection) of 2.5 %ID/g and a tumor uptake (Colon-26 tumors; 96 h post injection) of 2.0 %ID/g. The “blood uptake, BALB/c vs C3H mice” value (Colon-26 tumors; ^124I-labeled 1) was “slightly higher blood uptake in BALB/c mice than C3H mice”, the “uptake in other organs, BALB/c vs C3H mice” value (Colon-26 tumors; ^124I-labeled 1) was “lower uptake in BALB/c mice than the C3H mice” and the “tumor uptake compared among compounds 1-3” value (RIF tumors [3]) was “highest tumor uptake value at 24 and 48 hrs time points”. The tumor uptake (RIF tumors [3]; 24 h post injection) was 4.1 %ID/g, the tumor uptake (RIF tumors [3]; 48 h post injection) was 2.1 %ID/g and the tumor uptake (RIF tumors [3]; 72 h post injection) was 0.8 %ID/g. For the same compound, the tumor uptake (RIF tumors [3]; 96 h post injection) was 0.6 %ID/g.

`CCC1=C(C)c2cc3[nH]c(cc4nc(c5c6[nH]c(cc1n2)c(C)c6C(=O)C5)[C@@H](CCC(=O)N[C@@H]1[C@@H](O)[C@H](O)[C@@H](CO)O[C@H]1O)[C@@H]4C)c(C)c3C(C)OCc1cccc([124I])c1` (some centres unmarked) [Compound 2, 3-{1′-(m-iodobenzyloxy)ethyl}-17[2]-(2-amino-2-deoxy)glucosamide-pyropheo phorbide-a] was tested, and the “in vitro PDT efficacy compared to 1” value [1] was “more effective than the corresponding non-carbohydrate analog 1”, the “cell uptake compared to compound 1” value (Colon-26 cells) was “higher uptake” and the “tumor free mice (tumor cure)” value (RIF tumors [2]; 0.50 μmole/kg i.v.) was “one out of five mice was tumor free”. The “tumor free mice (tumor cure)” value (RIF tumors [2]; 1.00 μmole/kg i.v.) was “two out of five mice were tumor free”, the “toxicity (deaths post PDT)” value (RIF tumors [2]; 1.5 μmol/kg i.v.) was “two mice died within 24 h post PDT” and the “tumor free mice (tumor cure) at day 60” value (RIF tumors [2]; 1.5 μmol/kg i.v.) was “two out of remaining three mice were tumor free”. For the same compound, the “cell uptake compared to compound 1” value (RIF cells) was “higher uptake”, the “liver and spleen uptake compared among compounds 1-3” value (RIF tumors [3]) was “lower spleen and liver uptake than 3 but higher than that of 1” and the “tumor uptake compared among compounds 1-3” value (RIF tumors [3]) was “least tumor uptake among all compounds at all time points”.
